Our source for the IC50, inhibition and Activity values is ChEMBL document CHEMBL4190270, “Novel 4-arylaminoquinazoline derivatives with (E)-propen-1-yl moiety as potent EGFR inhibitors with enhanced antiproliferative activities against tumor cells” (Eur J Med Chem, 2017).

Each structure is given as a SMILES string. Active and inactive are the calls of the source. No cut-off for these calls is given here. A value given as a limit tells only on which side of the number the result lay.

In data set [1] the test system is A549. Briefly: Antiproliferative activity against human A549 cells harboring wild type EGFR/K-Ras mutant after 72 hrs by MTT assay. As to conditions: A549, 72 h. It counts as functional, cell-based. A general note: Tetrazolium dyes change colour on reduction, which living cells bring about.
Data set [2] has as its system SW480. Briefly: Antiproliferative activity against human SW480 cells harboring wild type EGFR after 72 hrs by MTT assay. As to conditions: SW480, 72 h. The data set is classed as functional, cell-based.
In data set [3] the test system is NCI-H1975. Briefly: Antiproliferative activity against human NCI-H1975 cells harboring EGFR L858R/T790M mutant after 72 hrs by MTT assay. The data set is classed as functional, cell-based. As to conditions: NCI-H1975, 72 h.
Data set [4] deals with A-431. Briefly: Antiproliferative activity against human A431 cells harboring wild type EGFR after 72 hrs by MTT assay. The data set is classed as functional, cell-based. As to conditions: A-431, 72 h. Summed up: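 Cells grown in DMEM or 1640 with 10% FBS, penicillin/streptomycin and 2 mM L-glutamine, plated in 96 wells for 24 h at 37 °C under 5% CO2. Exposed to compound as an 8-point series, or to 0.5% DMSO, for 72 h. Then MTT (5 mg/ml) for 4 h, formazan dissolved in DMSO, absorbance read at 570 nm (630 nm reference). IC50 by nonlinear regression; mean ± SD of at least three independent experiments.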

The target in data set [5] is T1, Epidermal growth factor receptor (Homo sapiens, UniProt P00533). It counts as cell-based, HEK293.
T1 sequence (P00533 whole entry): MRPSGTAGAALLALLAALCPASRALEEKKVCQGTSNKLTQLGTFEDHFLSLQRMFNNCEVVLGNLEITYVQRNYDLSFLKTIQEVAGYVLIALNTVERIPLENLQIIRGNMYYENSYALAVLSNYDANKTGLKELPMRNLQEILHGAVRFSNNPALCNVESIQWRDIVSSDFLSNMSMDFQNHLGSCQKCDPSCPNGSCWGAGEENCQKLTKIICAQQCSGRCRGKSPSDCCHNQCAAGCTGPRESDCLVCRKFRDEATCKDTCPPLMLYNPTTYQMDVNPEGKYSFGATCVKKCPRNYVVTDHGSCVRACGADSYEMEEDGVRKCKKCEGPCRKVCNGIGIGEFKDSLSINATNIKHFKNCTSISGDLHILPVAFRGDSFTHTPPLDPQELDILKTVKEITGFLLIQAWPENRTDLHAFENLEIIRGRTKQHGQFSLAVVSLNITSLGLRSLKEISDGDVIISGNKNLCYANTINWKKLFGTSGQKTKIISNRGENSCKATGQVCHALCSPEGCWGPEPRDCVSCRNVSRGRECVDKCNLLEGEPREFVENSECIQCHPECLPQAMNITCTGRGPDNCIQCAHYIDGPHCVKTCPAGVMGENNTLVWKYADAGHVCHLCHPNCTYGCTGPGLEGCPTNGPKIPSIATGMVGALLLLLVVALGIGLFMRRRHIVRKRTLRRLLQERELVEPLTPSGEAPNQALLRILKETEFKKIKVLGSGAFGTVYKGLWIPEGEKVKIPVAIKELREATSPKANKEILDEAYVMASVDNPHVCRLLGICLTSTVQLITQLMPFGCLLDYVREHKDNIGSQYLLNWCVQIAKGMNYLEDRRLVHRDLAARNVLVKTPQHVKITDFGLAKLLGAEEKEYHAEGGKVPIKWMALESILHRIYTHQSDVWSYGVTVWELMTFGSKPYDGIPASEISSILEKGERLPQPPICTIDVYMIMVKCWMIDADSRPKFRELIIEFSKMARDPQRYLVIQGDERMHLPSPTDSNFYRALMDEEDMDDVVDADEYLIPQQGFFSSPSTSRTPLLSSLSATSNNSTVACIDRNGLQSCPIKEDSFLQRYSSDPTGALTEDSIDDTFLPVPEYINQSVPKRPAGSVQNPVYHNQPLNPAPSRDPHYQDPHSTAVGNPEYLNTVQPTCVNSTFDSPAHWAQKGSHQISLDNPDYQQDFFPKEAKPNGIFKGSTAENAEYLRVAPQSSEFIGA
In data set [6] the test system is Epidermal growth factor receptor (Homo sapiens), P00533 [L858R,T790M]. Briefly: Inhibition of EGFR L858R/T790M double mutant in human NCI-H1975 cells assessed as reduction in EGF-induced ERK1/2 phosphorylation at T202/Y204 residues at 25 uM preincubated for 2 hrs followed by EGF stimulation for 10 mins by Western blot analysis. The data set is classed as cell-based. Summed up:
(§1)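 Cells grown in 6-well plates with 10% FBS to 90% confluence, then serum-starved 24 h. Exposed to a dose range of compound, or to 25 μM reference drug, for 2 h, then stimulated with 50 ng/mL EGF for 10 min at 37 °C. Lysed in RIPA with protease/phosphatase inhibitors. 20 µg protein run on 10% SDS-PAGE, transferred to PVDF, blocked with 5% milk, immunoblotted and detected by ECL.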
Background: A western blot detects proteins with antibodies after separation by electrophoresis.

Data set [7] has as its target T1, Epidermal growth factor receptor. The following applies: A549, at 25 µM.
Data set [8] concerns Epidermal growth factor receptor (Homo sapiens), P00533 [L858R,T790M]. Briefly: Inhibition of EGF-induced EGFR L858R/T790M double mutant phosphorylation at Y992-residue in human NCI-H1975 cells preincubated for 2 hrs followed by EGF stimulation for 10 mins by Western blot analysis. The data set is classed as cell-based. Summed up:
as §1

The target of data set [9] is T1, Epidermal growth factor receptor. Briefly: Inhibition of EGFR in human A549 cells assessed as reduction in EGF-induced Akt phosphorylation at S473 residue at 5 uM preincubated for 2 hrs followed by EGF stimulation for 10 mins by Western blot analysis. It counts as cell-based. An outline of the steps: as §1
Data set [10] concerns Epidermal growth factor receptor (Homo sapiens), P00533 [L858R,T790M]. The following applies: NCI-H1975, at 25 µM.
Epidermal growth factor receptor (Homo sapiens), P00533 [L858R,T790M], sequence (P00533 whole entry T790M/L858R, looked up): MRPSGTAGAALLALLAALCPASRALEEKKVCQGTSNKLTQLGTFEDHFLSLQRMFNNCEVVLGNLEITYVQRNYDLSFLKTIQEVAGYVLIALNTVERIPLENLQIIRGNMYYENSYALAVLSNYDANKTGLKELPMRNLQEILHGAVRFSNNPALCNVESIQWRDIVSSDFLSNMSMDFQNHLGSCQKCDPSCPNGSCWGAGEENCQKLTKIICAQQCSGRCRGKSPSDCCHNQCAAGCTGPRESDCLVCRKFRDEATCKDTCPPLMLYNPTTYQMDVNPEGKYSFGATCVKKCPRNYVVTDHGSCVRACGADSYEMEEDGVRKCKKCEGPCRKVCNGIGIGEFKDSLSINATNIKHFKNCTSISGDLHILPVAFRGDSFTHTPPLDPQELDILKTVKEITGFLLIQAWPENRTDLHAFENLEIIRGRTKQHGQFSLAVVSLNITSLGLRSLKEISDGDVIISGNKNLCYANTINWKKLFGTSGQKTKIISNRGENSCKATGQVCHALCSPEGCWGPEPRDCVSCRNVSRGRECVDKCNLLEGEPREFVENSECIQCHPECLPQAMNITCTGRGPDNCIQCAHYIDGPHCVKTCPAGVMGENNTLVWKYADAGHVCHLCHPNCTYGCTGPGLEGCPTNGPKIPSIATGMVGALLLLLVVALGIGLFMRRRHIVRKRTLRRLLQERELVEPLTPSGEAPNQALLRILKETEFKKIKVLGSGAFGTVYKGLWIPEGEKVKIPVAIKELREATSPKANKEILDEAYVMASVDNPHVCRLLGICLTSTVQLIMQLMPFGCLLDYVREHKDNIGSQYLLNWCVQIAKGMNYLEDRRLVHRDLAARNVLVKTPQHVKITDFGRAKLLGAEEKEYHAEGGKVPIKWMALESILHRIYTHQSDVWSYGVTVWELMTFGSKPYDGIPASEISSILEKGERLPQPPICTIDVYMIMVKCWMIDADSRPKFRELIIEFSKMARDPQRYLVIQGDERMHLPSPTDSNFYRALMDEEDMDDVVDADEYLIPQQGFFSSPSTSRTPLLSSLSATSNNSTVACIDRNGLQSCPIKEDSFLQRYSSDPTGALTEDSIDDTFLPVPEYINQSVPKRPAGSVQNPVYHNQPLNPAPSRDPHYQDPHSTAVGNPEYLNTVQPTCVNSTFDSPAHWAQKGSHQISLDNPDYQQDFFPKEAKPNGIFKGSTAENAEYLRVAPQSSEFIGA
Data set [11] has the same test system. Briefly: Inhibition of EGF-induced EGFR L858R/T790M double mutant phosphorylation at Y1068-residue in human NCI-H1975 cells preincubated for 2 hrs followed by EGF stimulation for 10 mins by Western blot analysis. The data set is classed as cell-based. An outline of the steps:
as §1

Data set [12] has as its target T1, Epidermal growth factor receptor. Briefly: Inhibition of EGFR in human A549 cells assessed as reduction in EGF-induced ERK1/2 phosphorylation at T202/Y204 residues at 5 uM preincubated for 2 hrs followed by EGF stimulation for 10 mins by Western blot analysis. It counts as cell-based. Summed up: as §1
Data set [13] has the same target. The following applies: A549, at 25 µM. This is another data set of the same source.
Data set [14] shares this target. As to conditions: A549, at 25 µM. The source holds these as a separate data set.
Data set [15] concerns Epidermal growth factor receptor (Homo sapiens), P00533 [L858R,T790M]. Briefly: Inhibition of EGF-induced EGFR L858R/T790M double mutant phosphorylation at Tyr-residue in human NCI-H1975 cells preincubated for 2 hrs followed by EGF stimulation for 10 mins by Western blot analysis. The data set is classed as cell-based. Summed up:
as §1

For data set [16], the system named is A549. Briefly: Effect on total AKT protein expression in human A549 cells at 1 to 25 uM preincubated for 2 hrs followed by EGF stimulation for 10 mins by Western blot analysis. It counts as ADME, cell-based. The following applies: a549, 10 min. Summed up:
as §1

Data set [17] deals with T1, Epidermal growth factor receptor. As to conditions: A549, at 25 µM. This is another data set of the same source.
Data set [18] concerns A549. Briefly: Effect on total ERK1/2 protein expression in human A549 cells at 1 to 25 uM preincubated for 2 hrs followed by EGF stimulation for 10 mins by Western blot analysis. It counts as ADME, cell-based. As to conditions: a549, 10 min. An outline of the steps:
as §1

Data set [19] deals with T1, Epidermal growth factor receptor. Briefly: Inhibition of EGFR in human A549 cells assessed as reduction in EGF-induced STAT3 phosphorylation at 1 to 25 uM preincubated for 2 hrs followed by EGF stimulation for 10 mins by Western blot analysis. The data set is classed as cell-based. An outline of the steps: as §1
The target is the same in data set [20]. The following applies: A549, at 25 µM. This is another data set of the same source.
For data set [21] the target is unchanged. Briefly: Inhibition of EGF-induced EGFR phosphorylation at Tyr-residue in human A549 cells at 5 uM preincubated for 2 hrs followed by EGF stimulation for 10 mins by Western blot analysis. The data set is classed as cell-based. Summed up: as §1
The test system of data set [22] is A549. Briefly: Effect on total EGFR protein expression in human A549 cells at 1 to 25 uM preincubated for 2 hrs followed by EGF stimulation for 10 mins by Western blot analysis. It counts as ADME, cell-based. As to conditions: a549, 10 min. Summed up: as §1
Data set [23] deals with T1, Epidermal growth factor receptor. Briefly: Inhibition of EGF-induced EGFR phosphorylation at Y1086-residue in human A549 cells at 5 uM preincubated for 2 hrs followed by EGF stimulation for 10 mins by Western blot analysis. The data set is classed as cell-based. An outline of the steps:
as §1

Data set [24] has the same target. Briefly: Inhibition of EGF-induced EGFR phosphorylation at Y992-residue in human A549 cells at 5 uM preincubated for 2 hrs followed by EGF stimulation for 10 mins by Western blot analysis. The data set is classed as cell-based. Summed up:
as §1

Data set [25] concerns Epidermal growth factor receptor (Homo sapiens), P00533 [L858R,T790M]. Briefly: Inhibition of EGFR L858R/T790M double mutant in human NCI-H1975 cells assessed as reduction in EGF-induced Akt phosphorylation at Ser473 residue at 25 uM preincubated for 2 hrs followed by EGF stimulation for 10 mins by Western blot analysis. It counts as cell-based. An outline of the steps:
as §1

For orientation: IC50 means the concentration that gives 50% inhibition. As to `C/C=C/c1ccc(Nc2ncnc3cc4c(cc23)OCCO4)cc1`, the IC50 in data set [1] is 38.2 µM; in data set [2] it was 34 µM; in data set [3] it was greater than 100 µM; in [4] it was greater than 100 µM.
Turning to `C/C=C/c1ccc(Nc2ncnc3cc(OCc4ccccc4)c(OCc4ccccc4)cc23)cc1`, the IC50 stood at 36.5 µM in [1], 37 µM in data set [2], 44.1 µM in data set [3] and 28.1 µM in data set [4].
Regarding `C/C=C/c1ccc(Nc2ncnc3cc(OCCN4CCOCC4)c(OC)cc23)cc1`, the IC50 is 37.5 µM in data set [1], 27.6 µM in data set [2], greater than 100 µM in [3] and 22.4 µM in [4].
Consider `C/C=C/c1ccc(Nc2ncnc3cc(OC)c(OCCN4CCOCC4)cc23)cc1`, for which the IC50 in [1] was 26.5 µM; in data set [2], 28.2 µM; in data set [3], greater than 100 µM; in [4] it was 47.1 µM.
With `C/C=C/c1ccc(Nc2ncnc3cc(OC)c(OCCCN4CCOCC4)cc23)cc1`, the IC50 came out at 10.3 µM in data set [1], 14.7 µM in data set [2], 38.9 µM in data set [3] and 13.9 µM in data set [4].
In data set [5], `C/C=C/c1ccc(Nc2ncnc3cc(OCCCN4CCOCC4)c(OCCCN4CCOCC4)cc23)cc1` came in with an IC50 of 0.0207 µM. For the same molecule, the inhibition entry in data set [6], in [7], in data set [9], in data set [10], in [12] and in data set [13] was “Active” throughout. The inhibition entry in data set [14], in data set [17], in data set [20], in data set [21], in data set [23] and in data set [24] was “Active” each time. The inhibition result in data set [25] was “Active”. Also, the inhibition result in [8], in [11] and in data set [15] was “Dose-dependent effect” in each case. The Activity result in data set [16], in [18] and in [22] was “Non-Toxic” each time. Besides, the inhibition result in data set [19] was “inactive”.
Consider `C/C=C/c1ccc(Nc2ncnc3ccc(OCCN4CCOCC4)cc23)cc1`, for which the IC50 in data set [1] was 85.3 µM; in data set [2], 62.6 µM; in data set [3] it was greater than 100 µM; in data set [4] it was 57.7 µM.
`C/C=C/c1ccc(Nc2ncnc3ccc(OCCCN4CCOCC4)cc23)cc1`: the IC50 stood at 17.4 µM in data set [1], 10.4 µM in data set [2], 23.9 µM in [3] and 12 µM in data set [4].
As to `C/C=C/c1ccc(Nc2ncnc3ccc(-c4ccc(CNCCS(C)(=O)=O)o4)cc23)cc1`, the IC50 is 84.5 µM in data set [1], 56.3 µM in data set [2], greater than 100 µM in data set [3] and 37.6 µM in data set [4].
Turning to `CS(=O)(=O)CCNCc1ccc(-c2ccc3ncnc(Nc4ccc(OCc5cccc(F)c5)c(Cl)c4)c3c2)o1` [LAPATINIB], in data set [3], the IC50 turned out to be 9.08 µM.
`C/C=C/c1ccc(Nc2ncnc3cc(OCCCN4CCOCC4)c(OC)cc23)cc1`: the IC50 in data set [1] turned out to be 10.3 µM; in data set [2], 11.6 µM; in data set [3], 10.8 µM; in data set [4], 6.34 µM.
For `C/C=C/c1ccc(Nc2ncnc3cc(OCCOC)c(OCCOC)cc23)cc1`, the IC50 in data set [1] turned out to be 24.7 µM; in data set [2], 43.6 µM; in data set [3], 27.7 µM; in data set [4], 23.9 µM.
